# From ChEMBL document CHEMBL4270536, “Preparation, characterisation and biological evaluation of new N-phenyl amidobenzenesulfonates and N-phenyl ureidobenzenesulfonates inducing DNA double-strand breaks. Part 3. Modulation of ring A” (Eur J Med Chem, 2018)
# Calls of active or inactive are those of the source. The rule behind the calls is not given here.
# Test system: HT-1080
# Test: Antiproliferative activity against human HT1080 cells after 48 hrs by SRB assay
# Format: functional, cell-based
# Details: HT-1080, 48 h
# Method in brief: (§1)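 Cells grown in DMEM with 5% FBS at 37 C; seeded per well at 2.5 x 10^3 (HT-1080), 4.0 x 10^3 (HT-29), 3.0 x 10^3 (M21) or 2.5 x 10^3 (MCF7). Drugs from 40 mM DMSO stock, serial dilutions, final 100 µM to 78 nM, DMSO <0.5%.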
row,Structure (SMILES),IC50 [µM]
1,CC(C)c1ccccc1OS(=O)(=O)c1ccc(NC(=O)NCCCCl)cc1,2.7
2,CCC(=O)Nc1ccc(S(=O)(=O)Oc2ccccc2C(C)C)cc1,2.1
3,CC(C)c1ccccc1OS(=O)(=O)c1ccc(NC(=O)C(C)(C)C)cc1,11
4,CC(C)c1ccccc1OS(=O)(=O)c1ccc(NC(=O)CCCl)cc1,6.5
5,CCNC(=O)Nc1ccc(S(=O)(=O)Oc2ccccc2C(C)C)cc1,0.25
6,CCCC(=O)Nc1ccc(S(=O)(=O)Oc2ccccc2I)cc1,2
7,CCCC(=O)Nc1ccc(S(=O)(=O)Oc2ccccc2C(C)C)cc1,0.95

# Test system: HT-29
# Test: Antiproliferative activity against human HT-29 cells after 48 hrs by SRB assay
# Format: functional, cell-based
# Details: HT-29, 48 h
# Method in brief: as §1
row,Structure (SMILES),IC50 [µM]
1,CC(C)c1ccccc1OS(=O)(=O)c1ccc(NC(=O)NCCCCl)cc1,6.9
2,CCC(=O)Nc1ccc(S(=O)(=O)Oc2ccccc2C(C)C)cc1,7.4
3,CC(C)c1ccccc1OS(=O)(=O)c1ccc(NC(=O)C(C)(C)C)cc1,15
4,CC(C)c1ccccc1OS(=O)(=O)c1ccc(NC(=O)CCCl)cc1,16
5,CCNC(=O)Nc1ccc(S(=O)(=O)Oc2ccccc2C(C)C)cc1,1.1
6,CCCC(=O)Nc1ccc(S(=O)(=O)Oc2ccccc2I)cc1,11
7,CCCC(=O)Nc1ccc(S(=O)(=O)Oc2ccccc2C(C)C)cc1,4.9

# Test system: M21
# Test: Antiproliferative activity against human M21 cells after 48 hrs by SRB assay
# Format: functional, cell-based
# Details: M21, 48 h
# Method in brief: as §1
row,Structure (SMILES),IC50 [µM]
1,CC(C)c1ccccc1OS(=O)(=O)c1ccc(NC(=O)NCCCCl)cc1,9.3
2,CCC(=O)Nc1ccc(S(=O)(=O)Oc2ccccc2C(C)C)cc1,11
3,CC(C)c1ccccc1OS(=O)(=O)c1ccc(NC(=O)C(C)(C)C)cc1,6.2
4,CC(C)c1ccccc1OS(=O)(=O)c1ccc(NC(=O)CCCl)cc1,14
5,CCNC(=O)Nc1ccc(S(=O)(=O)Oc2ccccc2C(C)C)cc1,4.7
6,CCCC(=O)Nc1ccc(S(=O)(=O)Oc2ccccc2I)cc1,9
7,CCCC(=O)Nc1ccc(S(=O)(=O)Oc2ccccc2C(C)C)cc1,6.1

# Test system: MCF7
# Test: Antiproliferative activity against human MCF7 cells after 48 hrs by SRB assay
# Format: functional, cell-based
# Details: MCF7, 48 h
# Method in brief: as §1
row,Structure (SMILES),IC50 [µM]
1,CC(C)c1ccccc1OS(=O)(=O)c1ccc(NC(=O)NCCCCl)cc1,7.4
2,CCC(=O)Nc1ccc(S(=O)(=O)Oc2ccccc2C(C)C)cc1,11
3,CC(C)c1ccccc1OS(=O)(=O)c1ccc(NC(=O)C(C)(C)C)cc1,6.5
4,CC(C)c1ccccc1OS(=O)(=O)c1ccc(NC(=O)CCCl)cc1,9
5,CCNC(=O)Nc1ccc(S(=O)(=O)Oc2ccccc2C(C)C)cc1,10
6,CCCC(=O)Nc1ccc(S(=O)(=O)Oc2ccccc2I)cc1,9.7
7,CCCC(=O)Nc1ccc(S(=O)(=O)Oc2ccccc2C(C)C)cc1,6.6

# Test system: M21
# Test: Cell cycle arrest in human M21 cells assessed as accumulation at sub-G1 phase at 2 times IC50 after 24 hrs by DAPI staining based flow cytometry relative to control
# Format: functional
# Details: not given
# Method in brief: (§2)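 Flow cytometry in M21 cells seeded in six-well plates, allowed 24 h, then exposed 24 h to drug (2- or 5-fold IC50); DMSO 0.5% control. Trypsinized, PBS-washed, fixed in ice-cold EtOH, stained with 2 mg/mL DAPI in PBS; sub-G1, G0/G1, S and G2/M fractions measured on LSR II cytometer.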
row,Structure (SMILES),Activity [%]
1,CCC(=O)Nc1ccc(S(=O)(=O)Oc2ccccc2C(C)C)cc1,0.6
2,CC(C)c1ccccc1OS(=O)(=O)c1ccc(NC(=O)C(C)(C)C)cc1,0.4
3,CC(C)c1ccccc1OS(=O)(=O)c1ccc(NC(=O)CCCl)cc1,0.1
4,CCCC(=O)Nc1ccc(S(=O)(=O)Oc2ccccc2I)cc1,0.1
5,CCCC(=O)Nc1ccc(S(=O)(=O)Oc2ccccc2C(C)C)cc1,0.7

# Test system: M21
# Test: Cell cycle arrest in human M21 cells assessed as accumulation at G0/G1 phase at 2 times IC50 after 24 hrs by DAPI staining based flow cytometry relative to control
# Format: functional
# Details: not given
# Method in brief: as §2
row,Structure (SMILES),Activity [%]
1,CCC(=O)Nc1ccc(S(=O)(=O)Oc2ccccc2C(C)C)cc1,39.6
2,CC(C)c1ccccc1OS(=O)(=O)c1ccc(NC(=O)C(C)(C)C)cc1,36.7
3,CC(C)c1ccccc1OS(=O)(=O)c1ccc(NC(=O)CCCl)cc1,33.7
4,CCCC(=O)Nc1ccc(S(=O)(=O)Oc2ccccc2I)cc1,37
5,CCCC(=O)Nc1ccc(S(=O)(=O)Oc2ccccc2C(C)C)cc1,40

# Test system: M21
# Test: Cell cycle arrest in human M21 cells assessed as accumulation at S phase at 2 times IC50 after 24 hrs by DAPI staining based flow cytometry relative to control
# Format: functional
# Details: not given
# Method in brief: as §2
row,Structure (SMILES),Activity [%]
1,CCC(=O)Nc1ccc(S(=O)(=O)Oc2ccccc2C(C)C)cc1,44.4
2,CC(C)c1ccccc1OS(=O)(=O)c1ccc(NC(=O)C(C)(C)C)cc1,46.9
3,CC(C)c1ccccc1OS(=O)(=O)c1ccc(NC(=O)CCCl)cc1,35.6
4,CCCC(=O)Nc1ccc(S(=O)(=O)Oc2ccccc2I)cc1,22.8
5,CCCC(=O)Nc1ccc(S(=O)(=O)Oc2ccccc2C(C)C)cc1,43.8

# Test system: M21
# Test: Cell cycle arrest in human M21 cells assessed as accumulation at G2/M phase at 2 times IC50 after 24 hrs by DAPI staining based flow cytometry relative to control
# Format: functional
# Details: not given
# Method in brief: as §2
row,Structure (SMILES),Activity [%]
1,CCC(=O)Nc1ccc(S(=O)(=O)Oc2ccccc2C(C)C)cc1,15.4
2,CC(C)c1ccccc1OS(=O)(=O)c1ccc(NC(=O)C(C)(C)C)cc1,16
3,CC(C)c1ccccc1OS(=O)(=O)c1ccc(NC(=O)CCCl)cc1,30.6
4,CCCC(=O)Nc1ccc(S(=O)(=O)Oc2ccccc2I)cc1,40.1
5,CCCC(=O)Nc1ccc(S(=O)(=O)Oc2ccccc2C(C)C)cc1,15.5

# Test system: M21
# Test: Induction of DNA damage in human M21 cells assessed as increase in gammaH2Ax level at 5 times IC50 after 24 hrs by immunofluorescence based epifluorescence microscopy
# Format: functional, cell-based
# Details: not given
# Method in brief: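 M21 cells (1 x 10^5) on fibronectin-coated (5 µg/mL, 1 h, 37 C) cover slides, 24 h attachment, then drug for 24 h; DMSO 0.25% in medium as control. Fixed with 3.7% formaldehyde, permeabilized with 0.1% saponin/3% BSA, mouse anti-H2AX pS139 (1:8000), DAPI nuclear stain; γH2AX foci imaged by epifluorescence microscopy.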
row,Structure (SMILES),Activity
1,CC(C)c1ccccc1OS(=O)(=O)c1ccc(NC(=O)NCCCCl)cc1,Active
2,CCNC(=O)Nc1ccc(S(=O)(=O)Oc2ccccc2C(C)C)cc1,Active

# Test system: not listed separately
# Test: Alkylating activity at DNA (unknown origin) after 90 mins by colorimetric NBP assay
# Format: functional
# Details: not given
# Method in brief: (§3)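 NBP alkylation kinetics (Bardos colorimetric method): 400 nmol drug in 1 mL ethanol mixed with 1 mL NBP (10% v/v in 95% ethanol), 1 mL 50 mM acetate buffer pH 4.3 and 1 mL ethanol, kept on ice, then heated at 80 C in shaking water bath; stopped on ice 5 min after 0, 30, 60, 90 min. Rate constant from linear regression of absorbance curve; chlorambucil as positive control.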
row,Structure (SMILES),K [×10⁻³ /s]
1,CC(C)c1ccccc1OS(=O)(=O)c1ccc(NC(=O)NCCCCl)cc1,0.033
2,CCC(=O)Nc1ccc(S(=O)(=O)Oc2ccccc2C(C)C)cc1,0.31
3,CC(C)c1ccccc1OS(=O)(=O)c1ccc(NC(=O)C(C)(C)C)cc1,0.007
4,CC(C)c1ccccc1OS(=O)(=O)c1ccc(NC(=O)CCCl)cc1,0.024
5,CCNC(=O)Nc1ccc(S(=O)(=O)Oc2ccccc2C(C)C)cc1,0.37
6,CCCC(=O)Nc1ccc(S(=O)(=O)Oc2ccccc2I)cc1,0.088
7,CCCC(=O)Nc1ccc(S(=O)(=O)Oc2ccccc2C(C)C)cc1,0.37

# Test system: not listed separately
# Test: Alkylating activity at DNA (unknown origin) after 90 mins by colorimetric NBP assay relative to chlorambucil
# Format: functional
# Details: not given
# Method in brief: as §3
row,Structure (SMILES),fold change (FC)
1,CC(C)c1ccccc1OS(=O)(=O)c1ccc(NC(=O)NCCCCl)cc1,160
2,CCC(=O)Nc1ccc(S(=O)(=O)Oc2ccccc2C(C)C)cc1,17
3,CC(C)c1ccccc1OS(=O)(=O)c1ccc(NC(=O)C(C)(C)C)cc1,780
4,CC(C)c1ccccc1OS(=O)(=O)c1ccc(NC(=O)CCCl)cc1,220
5,CCNC(=O)Nc1ccc(S(=O)(=O)Oc2ccccc2C(C)C)cc1,14
6,CCCC(=O)Nc1ccc(S(=O)(=O)Oc2ccccc2I)cc1,60
7,CCCC(=O)Nc1ccc(S(=O)(=O)Oc2ccccc2C(C)C)cc1,14

# Test system: M21
# Test: Cell cycle arrest in human M21 cells assessed as accumulation at S phase at 2 times IC50 after 24 hrs by DAPI staining based flow cytometry relative to control
# Details: not given
row,Structure (SMILES),Activity [%]
1,CC(C)c1ccccc1OS(=O)(=O)c1ccc(NC(=O)NCCCCl)cc1,38.6
2,CCNC(=O)Nc1ccc(S(=O)(=O)Oc2ccccc2C(C)C)cc1,31.5

# Test system: M21
# Test: Cell cycle arrest in human M21 cells assessed as accumulation at G2/M phase at 2 times IC50 after 24 hrs by DAPI staining based flow cytometry relative to control
# Details: not given
row,Structure (SMILES),Activity [%]
1,CC(C)c1ccccc1OS(=O)(=O)c1ccc(NC(=O)NCCCCl)cc1,17.2
2,CCNC(=O)Nc1ccc(S(=O)(=O)Oc2ccccc2C(C)C)cc1,8.9

# Test system: M21
# Test: Cell cycle arrest in human M21 cells assessed as accumulation at G0/G1 phase at 2 times IC50 after 24 hrs by DAPI staining based flow cytometry relative to control
# Details: not given
row,Structure (SMILES),Activity [%]
1,CC(C)c1ccccc1OS(=O)(=O)c1ccc(NC(=O)NCCCCl)cc1,43.4
2,CCNC(=O)Nc1ccc(S(=O)(=O)Oc2ccccc2C(C)C)cc1,58.8

# Test system: M21
# Test: Cell cycle arrest in human M21 cells assessed as accumulation at sub-G1 phase at 2 times IC50 after 24 hrs by DAPI staining based flow cytometry relative to control
# Details: not given
row,Structure (SMILES),Activity [%]
1,CC(C)c1ccccc1OS(=O)(=O)c1ccc(NC(=O)NCCCCl)cc1,0.8
2,CCNC(=O)Nc1ccc(S(=O)(=O)Oc2ccccc2C(C)C)cc1,0.8

# Test system: M21
# Test: Induction of DNA damage in human M21 cells assessed as increase in gammaH2Ax level at 5 times IC50 after 24 hrs by immunofluorescence based epifluorescence microscopy
# Details: not given
row,Structure (SMILES),Activity
1,CCC(=O)Nc1ccc(S(=O)(=O)Oc2ccccc2C(C)C)cc1,Active
2,CC(C)c1ccccc1OS(=O)(=O)c1ccc(NC(=O)C(C)(C)C)cc1,Active
3,CC(C)c1ccccc1OS(=O)(=O)c1ccc(NC(=O)CCCl)cc1,Active
4,CCCC(=O)Nc1ccc(S(=O)(=O)Oc2ccccc2I)cc1,Active
5,CCCC(=O)Nc1ccc(S(=O)(=O)Oc2ccccc2C(C)C)cc1,Active
